Results on nine molecules are retold here after ChEMBL document CHEMBL1144922 (J Med Chem, 2003).

Test [1] relates to MT2. The test can be described thus: Anti-HIV activity based on inhibition of HIV-1 induced cytopathogenicity in MT-2 cells. In kind it is functional, cell-based. The settings on record: Homo sapiens. The essentials:
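IC50 from inhibition of HIV-induced cytopathic effect in MT-2 cells. Values with SD are means of at least three independent experiments; values without SD come from a single experiment.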

The test system of test [2] is Human immunodeficiency virus 1. The test can be described thus: Anti-HIV activity against multidrug resistant HIV MM strain by inhibition of HIV p24 antigen expression in peripheral blood mononuclear cells(PBMC). Type of test: functional, organism-based. The essentials:
(§1)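 Read-out was HIV p24 antigen expression in peripheral blood mononuclear cells infected with multidrug-resistant HIV-1. Values with standard deviation are means of at least three experiments, and values without one come from a single experiment. Wild-type strain HIV104pre was the reference. Protease amino acid substitutions of each strain were characterised.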

Test [3] concerns Human immunodeficiency virus. In words: Inhibitory activity against wild type strain,HIV104pre. In kind it is functional, organism-based. Conditions: Human immunodeficiency virus 1. The essentials:
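Activity against the wild-type strain HIV104pre was read as inhibition of HIV p24 antigen expression in peripheral blood mononuclear cells (PBMC).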

Test [4] has as its system Human immunodeficiency virus 1. In words: Anti-HIV activity against multidrug resistant HIV TM strain by inhibition of HIV p24 antigen expression in peripheral blood mononuclear cells(PBMC). Type of test: functional, organism-based. In short, it runs like this:
as §1

Test [5] deals with MT2. In words: Cytotoxicity based on reduction of the viability of mock-infected MT-2 cells. Type of test: functional. Conditions: Homo sapiens. The essentials: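 CC50 taken as the concentration reducing the viability of mock-infected (uninfected) MT-2 cells. Values with SD are means of at least three independent experiments; values without SD come from a single experiment.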

Test [6] deals with Human immunodeficiency virus 1. The test can be described thus: Anti-HIV activity against multidrug resistant HIV JSL strain by inhibition of HIV p24 antigen expression in peripheral blood mononuclear cells(PBMC). Type of test: functional, organism-based. The essentials: as §1
Test [7] can be described thus: Selectivity index was determined as ratio of reduction of the viability of mock-infected MT-2 cells/inhibition of HIV-1 induced cytopathogenicity in MT-2 cells. Type of test: functional, MT2. Background: Cytopathic effects are the visible damage that an infection or toxin causes in cultured cells.
The target in test [8] is Human immunodeficiency virus type 1 protease (Human immunodeficiency virus 1, UniProt Q72874). In words: Inhibitory activity against HIV-1 protease. The essentials: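 Ki against HIV-1 protease. Enzyme reaction rate was obtained by SELDI-MS quantitation of the remaining parent peptide substrate.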

Broadly, the IC50 is the concentration that inhibits the measured activity by half. High values mean lower potency, low ones higher potency. As a reminder, the CC50 is the concentration at which the toxic effect on the cells reaches its halfway point. Low values mean greater toxicity to the cells, high ones lower toxicity to the cells. Usually Ki stands for the dissociation constant of the complex between target and ligand, obtained from inhibition or displacement. The low end stands for tighter binding, the high end for weaker binding.

Molecule `CC(C)CN(C[C@H](O)[C@@H](/C=C/[C@@H](C[S+]([O-])c1ccc2ccccc2c1)NS(C)(=O)=O)Cc1ccccc1)S(=O)(=O)c1ccc(N)cc1` (some centres not stated) came in with an IC50 in the test on MT2 [1] greater than 1000 nM.
On to `CC(C)CN(C[C@@H](O)[C@@H](/C=C/[C@@H](C[S+]([O-])c1ccc2ccccc2c1)NS(C)(=O)=O)Cc1ccccc1)S(=O)(=O)c1ccc(N)cc1` (some centres not stated), for which the IC50 in test [2] was 520 nM; in the test with MT2 [1], 160 nM; in test [3], 180 nM; in test [4] it was greater than 1000 nM; in test [6], 340 nM. In the test on MT2 [5], this molecule registered a CC50 of 8000 nM. In test [7], the SI was 58. The molecule also gave a Ki in test [8] of 0.38 nM.
For `Cc1cn([C@H]2C[C@H](N=[N+]=[N-])[C@@H](CO)O2)c(=O)[nH]c1=O` [ZIDOVUDINE], the IC50 in test [2] came to 37 nM; in the test on MT2 [1], 27 nM; in test [3], 2.5 nM; in test [4] it was 43 nM; in test [6], 64 nM. For the same molecule, the CC50 in the test on MT2 [5] is greater than 100000 nM.
For the molecule `CC(C)CN(C[C@@H](O)[C@H](Cc1ccccc1)NC(=O)O[C@H]1CCOC1)S(=O)(=O)c1ccc(N)cc1`, the IC50 in test [2] stood at 530 nM; in the test with MT2 [1] it was 36 nM; in test [3], 20 nM; in test [4], 480 nM; in test [6], 800 nM. Moreover, the CC50 in the test on MT2 [5] was greater than 100000 nM.
With `CC(C)(C)NC(=O)[C@@H]1C[C@@H]2CCCC[C@@H]2CN1C[C@@H](O)[C@H](Cc1ccccc1)NC(=O)[C@@H](C[S+]([O-])c1ccc2ccccc2c1)NS(C)(=O)=O` (some centres not stated), the IC50 in test [2] stood at 32 nM; in the test with MT2 [1] it was 9.5 nM; in test [3] it was 15 nM; in test [4], 34 nM; in test [6] it was 220 nM. Besides, the midpoint of cytotoxicity in the test with MT2 [5], the CC50, lay at 3900 nM. For the same molecule, in test [7], the SI was 410. Besides, the Ki in test [8] came to 0.12 nM.
As to `CC(C)(C)NC(=O)[C@@H]1C[C@@H]2CCCC[C@@H]2CN1CC(O)[C@@H](/C=C/[C@@H](CS(=O)(=O)c1ccc2ccccc2c1)NS(C)(=O)=O)Cc1ccccc1` (some centres not stated), the IC50 with MT2 [1] was greater than 1000 nM.
As to `CC(C)(C)NC(=O)[C@@H]1C[C@@H]2CCCC[C@@H]2CN1CC(O)[C@@H](/C=C/[C@@H](C[S+]([O-])c1ccc2ccccc2c1)NS(C)(=O)=O)Cc1ccccc1` (some centres not stated), the IC50 in the test on MT2 [1] is greater than 1000 nM.
Turning to `CC(C)CN(C[C@@H](O)[C@H](Cc1ccccc1)NC(=O)[C@@H](C[S+]([O-])c1ccc2ccccc2c1)NS(C)(=O)=O)S(=O)(=O)c1ccc(N)cc1` (some centres not stated), the IC50 in test [2] turned out to be 36 nM; with MT2 [1] it was 66 nM; in test [3], 31 nM; in test [4], 43 nM; in test [6], 25 nM. The molecule further came in with a 50% cytotoxic concentration (CC50) in the test with MT2 [5] of 33000 nM. The SI in test [7] is on record as 500. The Ki in test [8] came out at 0.1 nM.
On to `CC(C)(C)NC(=O)[C@@H]1C[C@@H]2CCCC[C@@H]2CN1C[C@@H](O)[C@H](Cc1ccccc1)NC(=O)[C@H](CC(N)=O)NC(=O)c1ccc2ccccc2n1`, for which the IC50 was 17 nM in the test with MT2 [1] and 19 nM in test [3]. For the same molecule, half-maximal cytotoxicity with MT2 [5] (CC50) was put at 11000 nM.
